Test results: ChEMBL document CHEMBL3112447, “Discovery of 1-methyl-1H-imidazole derivatives as potent Jak2 inhibitors” (J Med Chem, 2014)
Calls of active or inactive are those of the source. No cut-off for these calls is given here.

Key:
Mus musculus [1] = test: Toxicity in SCID mouse xenografted with human UKE1 cells assessed as body weight loss at 3 mg/kg, po bid administered for 14 days measured on day 31 (reference value: 7.1%); assay type: organism-based; design: dose 3 mg/kg, route oral; details: in vivo, 336 h
How it was run: (§1)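 UKE-1 cells mixed with matrigel implanted subcutaneously in female SCID mice. On day 15, mice randomized at a mean tumor volume of about 150 mm³. Oral gavage twice daily at 3 or 10 mg/kg, or vehicle, for 14 days. Tumor volume and body weight tracked through the dosing phase.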

[2] = Antitumor activity against human UKE1 cells xenografted in SCID mouse assessed as tumor growth inhibition at 3 mg/kg, po bid administered for 14 days measured on day 28; assay type: functional; details: read-out: TGI; how it was run: as §1
UKE1 = test: Antitumor activity against human UKE1 cells xenografted in po dosed SCID mouse assessed as tumor growth inhibition administered bid for 14 days; assay type: functional, organism-based; how it was run: as §1
Mus musculus [3] = test: In vivo inhibition of Jak2 in po dose3d mouse transfected with mouse BA/F3 cells expressing TEL-Jak2 assessed as inhibition of STAT5 phosphorylation after 6 to 12 hrs by Western blotting analysis; assay type: functional, organism-based; details: BaF3
How it was run: (§2)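 Mice bearing BaF3 TEL-JAK2 cells given a single oral dose of 3, 5 or 10 mg/kg and sacrificed at various times after dosing. Spleen lysates probed for phospho-STAT5 and total STAT5 by Western blot, and pSTAT5 inhibition assessed.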

Mus musculus [4] = test: In vivo inhibition of Jak2 in mouse transfected with mouse BA/F3 cells expressing TEL-Jak2 assessed as inhibition of STAT5 phosphorylation at 3 to 10 mg/kg, po by Western blotting analysis; assay type: functional, organism-based; details: BaF3, TDE = time-dependent effect; how it was run: as §2
Mus musculus [5] = test: In vivo inhibition of Jak2 in mouse transfected with mouse BA/F3 cells expressing TEL-Jak2 assessed as inhibition of STAT5 phosphorylation at 3 mg/kg, po after 8 hrs by Western blotting analysis; assay type: functional; details: BaF3, 8 h; how it was run: as §2
Mus musculus [6] = test: In vivo inhibition of Jak2 in mouse transfected with mouse BA/F3 cells expressing TEL-Jak2 assessed as inhibition of STAT5 phosphorylation at 3 mg/kg, po after 6 hrs by Western blotting analysis; assay type: functional; details: BaF3, 6 h; how it was run: as §2
Mus musculus [7] = test: In vivo inhibition of Jak2 in mouse transfected with mouse BA/F3 cells expressing TEL-Jak2 assessed as inhibition of STAT5 phosphorylation at 10 mg/kg, po after 12 hrs by Western blotting analysis; assay type: functional; details: BaF3, 12 h; how it was run: as §2
Mus musculus [8] = test: In vivo inhibition of Jak2 in mouse transfected with mouse BA/F3 cells expressing TEL-Jak2 assessed as inhibition of STAT5 phosphorylation at 10 mg/kg, po after 6 hrs by Western blotting analysis; assay type: functional, organism-based; design: dose 10 mg/kg; details: BaF3; how it was run: as §2
[9] = biological target: Non-receptor tyrosine-protein kinase TYK2 (Mus musculus) (UniProt Q9R117); test: (§3) Inhibition of Tyk2 in mouse BA/F3 cells expressing TEL-Tyk2 assessed as inhibition of STAT5 phosphorylation by Western blotting analysis; assay type: cell-based; details: BaF3
[10] = biological target: Non-receptor tyrosine-protein kinase TYK2 (Mus musculus, UniProt Q9R117); test: as §3; assay type: cell-based; details: baf3
[11] = biological target: Tyrosine-protein kinase JAK3 (Mus musculus) (UniProt Q62137); test: (§4) Inhibition of Jak3 in mouse BA/F3 cells expressing TEL-Jak3 assessed as inhibition of STAT5 phosphorylation by Western blotting analysis; assay type: cell-based; details: BaF3
[12] = biological target: Tyrosine-protein kinase JAK3 (Mus musculus, UniProt Q62137); test: as §4; assay type: cell-based, BaF3
[13] = biological target: Tyrosine-protein kinase JAK1 (Mus musculus) (UniProt P52332); test: (§5) Inhibition of Jak1 in mouse BA/F3 cells expressing TEL-Jak1 assessed as inhibition of STAT5 phosphorylation by Western blotting analysis; assay type: cell-based; details: BaF3
[14] = biological target: Tyrosine-protein kinase JAK1 (Mus musculus, UniProt P52332); test: as §5; assay type: cell-based, BaF3
[15] = Cytotoxicity against mouse BA/F3 cells expressing TEL-Jak1 after 72 hrs by MTS assay; assay type: functional; details: BaF3, 72 h
How it was run: (§6)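 BaF3 cells transfected with the kinase domain of Jak1, Jak3 or Tyk2 (TEL fusions). Growth inhibition measured as the counter-screen for cellular selectivity.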

[16] = Cytotoxicity against mouse BA/F3 cells expressing TEL-Jak3 after 72 hrs by MTS assay; assay type: functional; details: BaF3, 72 h; how it was run: as §6
[17] = biological target: Protein kinase C zeta type (Homo sapiens, UniProt Q05513); test: Inhibition of human PKCzeta
How it was run: (§7)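 Panel of 82 kinases. Radiometric filter-binding assay with ATP at or near Km. Compound tested at 0.01, 0.10 and 1.0 μM. Values expressed as minimum possible fold selectivity against Jak2.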

[18] = biological target: Serine/threonine-protein kinase SIK1 (Homo sapiens, UniProt P57059); test: Inhibition of human SIK; how it was run: as §7
LIM domain kinase 1 = LIM domain kinase 1 (Homo sapiens, UniProt P53667); test: Inhibition of human LIMK1; how it was run: as §7
Aurora kinase A = Aurora kinase A (Homo sapiens, UniProt O14965); test: Inhibition of human aurora A kinase; how it was run: as §7
[19] = biological target: Fibroblast growth factor receptor 1 (Homo sapiens, UniProt P11362); test: Inhibition of human FGFR1; how it was run: as §7
[20] = biological target: ALK tyrosine kinase receptor (Homo sapiens, UniProt Q9UM73); test: Inhibition of human ALK; how it was run: as §7
[21] = biological target: Proto-oncogene tyrosine-protein kinase receptor Ret (Homo sapiens, UniProt P07949); test: Inhibition of human Ret; how it was run: as §7
[22] = biological target: Vascular endothelial growth factor receptor 3 (Homo sapiens, UniProt P35916); test: Inhibition of human Flt4; how it was run: as §7
[23] = biological target: Tyrosine-protein kinase ABL1 (Homo sapiens, UniProt P00519); test: Inhibition of human Abl; how it was run: as §7
[24] = biological target: Vascular endothelial growth factor receptor 2 (Homo sapiens, UniProt P35968); test: Inhibition of human KDR; how it was run: as §7
[25] = biological target: Casein kinase II subunit alpha' (Homo sapiens, UniProt P19784); test: Inhibition of human CK2alpha2; how it was run: as §7
[26] = Half life in beagle dog at 2.5 mg/kg, iv; assay type: ADME, organism-based, Canis lupus familiaris; design: dose 2.5 mg/kg, route intravenous; details: in vivo
How it was run: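 Male beagle dogs. Oral dose 10 mg/kg in 0.1% HPMC, pH 2. IV dose 2.5 mg/kg in 20% TEG/D5W. […] Clearance, Vdss, half-life and oral bioavailability (F%) derived from the plasma profiles.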

[27] = Volume of distribution at steady state in Wistar rat at 10 mg/kg, po and 3 mg/kg, iv; assay type: ADME, organism-based; details: in vivo, read-out: Vdss
How it was run: (§8)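 Rat pharmacokinetics. Oral dose 10 mg/kg in 0.1% HPMC. IV dose 3 mg/kg in 40% DMA/40% PEG/20% saline. Clearance, half-life, Vdss and oral bioavailability derived from the plasma profiles.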

[28] = Clearance in Wistar rat at 10 mg/kg, po and 3 mg/kg, iv; assay type: ADME, organism-based; details: in vivo; how it was run: as §8
[29] = Antitumor activity against human UKE1 cells xenografted in SCID mouse assessed as tumor growth inhibition at 10 mg/kg, po bid administered for 14 days measured on day 28; assay type: functional; details: read-out: TGI; how it was run: as §1

Protein kinase C zeta type, sequence (Q05513 whole entry): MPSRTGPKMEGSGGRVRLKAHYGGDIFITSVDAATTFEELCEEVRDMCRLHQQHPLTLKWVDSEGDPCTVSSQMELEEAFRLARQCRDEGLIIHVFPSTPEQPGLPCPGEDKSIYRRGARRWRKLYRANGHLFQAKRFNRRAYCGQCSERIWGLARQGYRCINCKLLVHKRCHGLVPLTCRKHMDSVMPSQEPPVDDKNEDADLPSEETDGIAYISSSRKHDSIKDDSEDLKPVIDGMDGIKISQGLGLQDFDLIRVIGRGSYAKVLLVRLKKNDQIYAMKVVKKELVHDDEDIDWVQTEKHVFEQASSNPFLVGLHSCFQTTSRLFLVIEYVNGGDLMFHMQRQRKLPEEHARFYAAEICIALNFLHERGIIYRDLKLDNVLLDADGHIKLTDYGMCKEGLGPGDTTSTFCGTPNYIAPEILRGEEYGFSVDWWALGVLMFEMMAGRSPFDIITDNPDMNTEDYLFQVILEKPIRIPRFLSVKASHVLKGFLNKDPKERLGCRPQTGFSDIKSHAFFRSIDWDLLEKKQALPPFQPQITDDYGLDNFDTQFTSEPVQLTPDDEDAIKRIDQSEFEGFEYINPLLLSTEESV
Tyrosine-protein kinase JAK1 (Mus musculus), sequence (P52332 whole entry): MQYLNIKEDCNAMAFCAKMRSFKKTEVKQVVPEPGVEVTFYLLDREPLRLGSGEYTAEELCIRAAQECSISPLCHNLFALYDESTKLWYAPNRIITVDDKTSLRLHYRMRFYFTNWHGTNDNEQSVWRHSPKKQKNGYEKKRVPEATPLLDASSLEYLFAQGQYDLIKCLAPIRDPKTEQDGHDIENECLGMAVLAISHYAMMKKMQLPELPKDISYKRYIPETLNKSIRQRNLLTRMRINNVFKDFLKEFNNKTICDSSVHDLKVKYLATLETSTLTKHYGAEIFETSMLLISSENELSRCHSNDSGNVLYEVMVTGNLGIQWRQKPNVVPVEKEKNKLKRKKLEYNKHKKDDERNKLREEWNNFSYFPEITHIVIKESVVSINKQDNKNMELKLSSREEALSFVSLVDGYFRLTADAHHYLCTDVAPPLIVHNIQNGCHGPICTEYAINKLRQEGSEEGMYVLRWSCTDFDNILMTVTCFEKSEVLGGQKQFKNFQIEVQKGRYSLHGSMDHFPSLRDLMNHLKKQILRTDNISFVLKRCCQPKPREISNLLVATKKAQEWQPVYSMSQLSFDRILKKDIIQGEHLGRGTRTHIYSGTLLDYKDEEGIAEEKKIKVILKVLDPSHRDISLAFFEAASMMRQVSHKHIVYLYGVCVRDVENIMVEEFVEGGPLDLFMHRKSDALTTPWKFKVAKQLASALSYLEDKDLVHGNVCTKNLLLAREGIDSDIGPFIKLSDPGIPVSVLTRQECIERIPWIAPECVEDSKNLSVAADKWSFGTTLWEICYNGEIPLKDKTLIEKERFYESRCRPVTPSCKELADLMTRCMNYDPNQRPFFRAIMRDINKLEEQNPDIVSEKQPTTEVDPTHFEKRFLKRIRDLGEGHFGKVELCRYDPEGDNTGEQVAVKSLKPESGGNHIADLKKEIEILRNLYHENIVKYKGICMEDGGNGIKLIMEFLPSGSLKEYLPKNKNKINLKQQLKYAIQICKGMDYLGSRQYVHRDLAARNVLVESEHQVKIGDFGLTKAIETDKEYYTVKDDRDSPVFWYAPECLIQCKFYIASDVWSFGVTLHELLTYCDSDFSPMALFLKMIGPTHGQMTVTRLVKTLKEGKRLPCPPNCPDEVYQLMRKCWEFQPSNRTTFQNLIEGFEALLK
Tyrosine-protein kinase JAK1, sequence (P52332 whole entry): as above
LIM domain kinase 1, sequence (P53667 whole entry, the tested form may be a part): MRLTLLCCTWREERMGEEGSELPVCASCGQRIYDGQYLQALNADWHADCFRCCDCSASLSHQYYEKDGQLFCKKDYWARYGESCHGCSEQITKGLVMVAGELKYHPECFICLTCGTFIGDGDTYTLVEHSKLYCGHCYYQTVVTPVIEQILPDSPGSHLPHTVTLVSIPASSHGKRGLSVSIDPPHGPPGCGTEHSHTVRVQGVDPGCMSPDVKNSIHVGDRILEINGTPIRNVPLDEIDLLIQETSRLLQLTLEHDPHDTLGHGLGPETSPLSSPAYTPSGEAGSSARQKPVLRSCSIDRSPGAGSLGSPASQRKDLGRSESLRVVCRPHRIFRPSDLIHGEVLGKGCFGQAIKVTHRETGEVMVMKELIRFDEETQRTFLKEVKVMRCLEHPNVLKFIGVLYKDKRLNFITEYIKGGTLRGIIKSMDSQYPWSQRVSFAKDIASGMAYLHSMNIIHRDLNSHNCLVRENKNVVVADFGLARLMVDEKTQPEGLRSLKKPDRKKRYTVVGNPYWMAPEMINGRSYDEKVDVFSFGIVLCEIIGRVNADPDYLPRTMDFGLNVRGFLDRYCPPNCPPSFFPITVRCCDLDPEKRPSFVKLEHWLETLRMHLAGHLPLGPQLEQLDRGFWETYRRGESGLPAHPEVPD
Proto-oncogene tyrosine-protein kinase receptor Ret, sequence (P07949 whole entry): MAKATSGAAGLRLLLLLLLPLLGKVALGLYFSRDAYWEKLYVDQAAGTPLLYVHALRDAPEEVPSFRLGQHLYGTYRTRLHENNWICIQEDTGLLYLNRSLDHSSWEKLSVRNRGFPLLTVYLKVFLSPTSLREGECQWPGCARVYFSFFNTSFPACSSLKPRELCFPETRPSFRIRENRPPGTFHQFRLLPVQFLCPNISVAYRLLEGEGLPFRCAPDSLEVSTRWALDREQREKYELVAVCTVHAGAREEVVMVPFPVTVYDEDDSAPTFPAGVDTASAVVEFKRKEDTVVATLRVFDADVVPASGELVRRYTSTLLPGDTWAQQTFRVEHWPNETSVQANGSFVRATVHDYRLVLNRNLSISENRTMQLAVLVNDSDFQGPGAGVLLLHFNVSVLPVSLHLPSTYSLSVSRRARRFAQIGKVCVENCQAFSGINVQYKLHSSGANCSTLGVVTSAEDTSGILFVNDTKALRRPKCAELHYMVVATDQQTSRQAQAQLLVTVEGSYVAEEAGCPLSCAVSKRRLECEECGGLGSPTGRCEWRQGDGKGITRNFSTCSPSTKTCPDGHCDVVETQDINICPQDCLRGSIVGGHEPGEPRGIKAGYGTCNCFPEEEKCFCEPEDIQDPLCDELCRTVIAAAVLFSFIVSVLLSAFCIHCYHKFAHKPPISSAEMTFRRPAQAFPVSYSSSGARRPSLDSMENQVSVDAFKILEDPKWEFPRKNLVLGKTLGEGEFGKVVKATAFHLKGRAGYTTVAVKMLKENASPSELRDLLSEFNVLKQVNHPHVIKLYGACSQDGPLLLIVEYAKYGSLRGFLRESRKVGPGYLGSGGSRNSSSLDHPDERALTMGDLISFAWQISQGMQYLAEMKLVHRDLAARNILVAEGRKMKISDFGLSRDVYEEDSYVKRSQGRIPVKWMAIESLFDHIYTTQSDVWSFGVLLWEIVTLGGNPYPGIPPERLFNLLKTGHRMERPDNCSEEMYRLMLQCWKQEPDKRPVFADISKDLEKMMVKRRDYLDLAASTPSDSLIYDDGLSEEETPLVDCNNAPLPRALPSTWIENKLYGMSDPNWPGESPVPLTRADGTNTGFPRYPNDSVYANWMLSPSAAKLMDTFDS
Vascular endothelial growth factor receptor 2, sequence (P35968 whole entry): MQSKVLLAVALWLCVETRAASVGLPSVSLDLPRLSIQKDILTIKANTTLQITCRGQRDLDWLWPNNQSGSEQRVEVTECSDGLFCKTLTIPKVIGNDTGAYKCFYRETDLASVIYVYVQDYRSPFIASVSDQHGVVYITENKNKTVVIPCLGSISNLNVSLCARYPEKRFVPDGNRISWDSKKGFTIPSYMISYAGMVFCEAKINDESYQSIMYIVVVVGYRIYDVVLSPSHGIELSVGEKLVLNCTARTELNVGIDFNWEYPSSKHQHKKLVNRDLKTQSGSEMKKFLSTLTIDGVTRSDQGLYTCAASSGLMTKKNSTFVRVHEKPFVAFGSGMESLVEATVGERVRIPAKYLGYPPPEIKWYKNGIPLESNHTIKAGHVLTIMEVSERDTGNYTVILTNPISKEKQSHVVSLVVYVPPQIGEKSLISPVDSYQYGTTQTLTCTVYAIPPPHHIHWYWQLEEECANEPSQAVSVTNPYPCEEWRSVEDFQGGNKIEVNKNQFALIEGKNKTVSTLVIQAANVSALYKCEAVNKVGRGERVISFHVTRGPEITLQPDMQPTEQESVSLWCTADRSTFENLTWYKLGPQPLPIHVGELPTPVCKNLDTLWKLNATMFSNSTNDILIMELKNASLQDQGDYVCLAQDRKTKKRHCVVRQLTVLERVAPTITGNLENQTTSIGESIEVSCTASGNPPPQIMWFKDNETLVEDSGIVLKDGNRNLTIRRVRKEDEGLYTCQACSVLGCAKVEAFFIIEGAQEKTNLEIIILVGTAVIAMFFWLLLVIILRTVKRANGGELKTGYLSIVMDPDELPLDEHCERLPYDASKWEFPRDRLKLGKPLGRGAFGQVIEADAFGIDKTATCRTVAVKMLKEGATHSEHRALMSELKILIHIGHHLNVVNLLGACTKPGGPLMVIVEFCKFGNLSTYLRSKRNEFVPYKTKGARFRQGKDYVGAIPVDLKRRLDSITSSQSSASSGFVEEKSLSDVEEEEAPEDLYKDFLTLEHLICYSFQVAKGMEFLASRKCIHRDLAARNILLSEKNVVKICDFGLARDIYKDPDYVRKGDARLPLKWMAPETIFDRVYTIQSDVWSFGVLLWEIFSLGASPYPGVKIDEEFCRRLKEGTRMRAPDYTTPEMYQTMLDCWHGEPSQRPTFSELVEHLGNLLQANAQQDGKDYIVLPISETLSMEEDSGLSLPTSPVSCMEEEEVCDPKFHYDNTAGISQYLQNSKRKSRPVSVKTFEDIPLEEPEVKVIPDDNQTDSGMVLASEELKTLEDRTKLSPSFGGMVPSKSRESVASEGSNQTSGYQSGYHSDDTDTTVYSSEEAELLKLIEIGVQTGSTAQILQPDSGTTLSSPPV

C[C@H](Nc1nc(Nc2cn(C)cn2)c2cc[nH]c2n1)c1ncc(F)cn1
Activity (Mus musculus [1]): 7.2%
inhibition in vivo at 3 mg/kg [2]: 50%
TGI (UKE1): Dose-dependent effect
inhibition (Mus musculus [3]): Dose-dependent effect
inhibition (Mus musculus [4]): tde
inhibition in vivo at 3 mg/kg (Mus musculus [5]): 30%
inhibition in vivo at 3 mg/kg (Mus musculus [6]): 80%
inhibition in vivo at 10 mg/kg (Mus musculus [7]): 50%
inhibition (Mus musculus [8]): Active
inhibition [9]: Dose-dependent effect
IC50 [10]: 240 nM
inhibition [11]: Dose-dependent effect
IC50 [12]: 2000 nM
inhibition [13]: Dose-dependent effect
IC50 [14]: 260 nM
GI50 [15]: 220 nM
GI50 [16]: 1800 nM
IC50 [17]: 200 nM
IC50 [18]: 190 nM
IC50 (LIM domain kinase 1): 63 nM
IC50 (Aurora kinase A): 58 nM
IC50 [19]: 50 nM
IC50 [20]: 50 nM
IC50 [21]: 46 nM
IC50 [22]: 40 nM
IC50 [23]: 25 nM
IC50 [24]: 22 nM
IC50 [25]: 2.7 nM
half-life [26]: 12.4 h
Vd [27]: 2.2 L/kg
clearance [28]: 36 mL/min/kg
inhibition in vivo at 10 mg/kg [29]: 77%
